Assay results as given in publication PMC7302971 (Bioorganic chemistry, 2020).

Legend:
CEM leukemia cells = test: Differential Nuclear Staining; assay type: cell-based, human; settings: 48 h
Outline: (§1)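 Cells were seeded at 10,000/well and exposed to test compound for 48 h at 1% (v/v) final DMSO. The first screen used a single concentration with controls in quadruplicate. Dose-response used 0.5–100 μM in triplicate. Controls: DMSO vehicle, hydrogen peroxide (positive), untreated (negative). Hoechst 33342 plus PI were added 2 h before automated imaging, and colocalised signal was scored as dead. […] Two-tailed t-test versus DMSO.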

K-562 leukemia cells = test: Differential Nuclear Staining; assay type: cell-based, human
Outline: as §1

KCL-22 leukemia cells = test: Differential Nuclear Staining; assay type: cell-based, human; settings: Homo sapiens, KCL-22, 48 h
Outline: as §1

HDAC1 = HDAC1 (Homo sapiens, UniProt Q13547); test: HDAC enzyme activity assay; assay type: biochemical
Sequence of HDAC1 (Q13547 whole entry): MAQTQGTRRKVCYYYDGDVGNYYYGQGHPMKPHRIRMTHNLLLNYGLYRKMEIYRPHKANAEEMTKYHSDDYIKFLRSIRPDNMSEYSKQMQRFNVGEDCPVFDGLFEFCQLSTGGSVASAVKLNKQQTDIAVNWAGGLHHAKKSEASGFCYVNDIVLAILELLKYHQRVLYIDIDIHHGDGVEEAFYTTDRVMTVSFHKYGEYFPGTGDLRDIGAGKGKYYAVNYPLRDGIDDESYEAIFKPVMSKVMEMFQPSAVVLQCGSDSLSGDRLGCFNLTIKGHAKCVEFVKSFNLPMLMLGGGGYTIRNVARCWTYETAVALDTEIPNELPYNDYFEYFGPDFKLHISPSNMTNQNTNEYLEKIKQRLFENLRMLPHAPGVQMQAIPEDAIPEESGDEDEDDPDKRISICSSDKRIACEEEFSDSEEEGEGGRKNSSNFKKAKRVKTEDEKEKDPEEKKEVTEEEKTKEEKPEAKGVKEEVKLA
Outline: (§2)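 Commercial enzyme was preincubated with serial inhibitor dilutions for 60 min at 30 °C in 25 mM Tris-HCl pH 8.0, 75 mM KCl and 0.001% Pluronic F-127. Reaction was started with 50 μM Boc-Lys(acetyl)-AMC, run 60 min at 30 °C, and stopped with 4.17 μM SAHA. Trypsin (0.4 mg/ml) released AMC, read at Ex 350/Em 450 nm. IC50 came from a four-parameter logistic fit.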

HDAC2 = HDAC2 (Homo sapiens, UniProt Q92769); test: HDAC enzyme activity assay; assay type: biochemical
Sequence of HDAC2 (Q92769 whole entry): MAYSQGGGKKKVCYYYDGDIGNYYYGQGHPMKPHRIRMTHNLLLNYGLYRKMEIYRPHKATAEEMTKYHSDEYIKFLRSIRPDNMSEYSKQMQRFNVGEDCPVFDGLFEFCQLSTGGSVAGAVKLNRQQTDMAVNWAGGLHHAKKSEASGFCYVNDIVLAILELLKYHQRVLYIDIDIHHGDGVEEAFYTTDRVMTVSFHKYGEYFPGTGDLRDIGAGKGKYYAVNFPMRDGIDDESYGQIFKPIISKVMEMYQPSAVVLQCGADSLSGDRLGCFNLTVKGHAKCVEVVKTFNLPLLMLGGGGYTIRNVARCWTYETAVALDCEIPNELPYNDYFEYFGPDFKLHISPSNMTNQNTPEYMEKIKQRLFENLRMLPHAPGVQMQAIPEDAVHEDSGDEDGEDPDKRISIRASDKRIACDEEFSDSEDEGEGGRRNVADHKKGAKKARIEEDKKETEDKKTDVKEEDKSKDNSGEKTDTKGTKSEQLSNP
Outline: as §2

HDAC5 = HDAC5 (Homo sapiens, UniProt Q9UQL6); test: HDAC enzyme activity assay; assay type: biochemical
Sequence of HDAC5 (Q9UQL6 whole entry): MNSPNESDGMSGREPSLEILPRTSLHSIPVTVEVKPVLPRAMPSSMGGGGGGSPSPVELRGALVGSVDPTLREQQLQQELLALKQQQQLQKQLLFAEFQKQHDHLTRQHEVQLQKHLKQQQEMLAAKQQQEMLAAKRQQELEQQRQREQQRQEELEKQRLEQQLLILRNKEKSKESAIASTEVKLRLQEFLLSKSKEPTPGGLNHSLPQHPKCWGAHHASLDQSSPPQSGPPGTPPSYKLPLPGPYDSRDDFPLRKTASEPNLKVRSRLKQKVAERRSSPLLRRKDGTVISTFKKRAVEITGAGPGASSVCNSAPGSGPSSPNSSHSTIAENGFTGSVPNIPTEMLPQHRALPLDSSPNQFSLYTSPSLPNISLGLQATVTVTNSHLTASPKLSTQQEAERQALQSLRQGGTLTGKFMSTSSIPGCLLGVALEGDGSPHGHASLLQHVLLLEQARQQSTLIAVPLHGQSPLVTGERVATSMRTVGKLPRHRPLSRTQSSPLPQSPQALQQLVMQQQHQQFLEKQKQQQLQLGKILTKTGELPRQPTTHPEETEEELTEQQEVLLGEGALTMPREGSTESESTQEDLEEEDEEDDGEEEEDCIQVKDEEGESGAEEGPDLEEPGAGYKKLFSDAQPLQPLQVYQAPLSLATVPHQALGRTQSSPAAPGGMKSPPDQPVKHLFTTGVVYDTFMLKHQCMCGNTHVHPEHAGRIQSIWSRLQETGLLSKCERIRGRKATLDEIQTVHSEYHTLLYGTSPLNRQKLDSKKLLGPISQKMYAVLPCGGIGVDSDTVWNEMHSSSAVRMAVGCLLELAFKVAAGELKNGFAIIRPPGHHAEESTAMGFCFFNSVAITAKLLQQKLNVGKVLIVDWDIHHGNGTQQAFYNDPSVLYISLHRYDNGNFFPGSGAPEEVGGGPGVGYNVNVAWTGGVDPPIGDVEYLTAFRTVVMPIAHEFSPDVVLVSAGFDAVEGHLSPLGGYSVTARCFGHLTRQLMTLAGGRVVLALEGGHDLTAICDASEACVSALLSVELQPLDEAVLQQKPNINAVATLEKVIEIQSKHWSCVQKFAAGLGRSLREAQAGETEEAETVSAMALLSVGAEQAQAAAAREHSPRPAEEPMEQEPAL
Outline: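 Commercial HDAC5 was preincubated with serial inhibitor dilutions for 60 min at 30 °C in Tris-HCl pH 8.0 buffer. Reaction used 20 μM Boc-Lys(trifluoroacetyl)-AMC for 60 min at 30 °C and was stopped with 1.7 μM SATFMK. Trypsin development followed, then AMC fluorescence at 350/450 nm. IC50 came from a four-parameter logistic fit.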

HDAC7 = biological target: T1, HDAC7 (Homo sapiens, UniProt Q8WUI4); test: HDAC enzyme activity assay; assay type: biochemical
T1 sequence (Q8WUI4 1-952): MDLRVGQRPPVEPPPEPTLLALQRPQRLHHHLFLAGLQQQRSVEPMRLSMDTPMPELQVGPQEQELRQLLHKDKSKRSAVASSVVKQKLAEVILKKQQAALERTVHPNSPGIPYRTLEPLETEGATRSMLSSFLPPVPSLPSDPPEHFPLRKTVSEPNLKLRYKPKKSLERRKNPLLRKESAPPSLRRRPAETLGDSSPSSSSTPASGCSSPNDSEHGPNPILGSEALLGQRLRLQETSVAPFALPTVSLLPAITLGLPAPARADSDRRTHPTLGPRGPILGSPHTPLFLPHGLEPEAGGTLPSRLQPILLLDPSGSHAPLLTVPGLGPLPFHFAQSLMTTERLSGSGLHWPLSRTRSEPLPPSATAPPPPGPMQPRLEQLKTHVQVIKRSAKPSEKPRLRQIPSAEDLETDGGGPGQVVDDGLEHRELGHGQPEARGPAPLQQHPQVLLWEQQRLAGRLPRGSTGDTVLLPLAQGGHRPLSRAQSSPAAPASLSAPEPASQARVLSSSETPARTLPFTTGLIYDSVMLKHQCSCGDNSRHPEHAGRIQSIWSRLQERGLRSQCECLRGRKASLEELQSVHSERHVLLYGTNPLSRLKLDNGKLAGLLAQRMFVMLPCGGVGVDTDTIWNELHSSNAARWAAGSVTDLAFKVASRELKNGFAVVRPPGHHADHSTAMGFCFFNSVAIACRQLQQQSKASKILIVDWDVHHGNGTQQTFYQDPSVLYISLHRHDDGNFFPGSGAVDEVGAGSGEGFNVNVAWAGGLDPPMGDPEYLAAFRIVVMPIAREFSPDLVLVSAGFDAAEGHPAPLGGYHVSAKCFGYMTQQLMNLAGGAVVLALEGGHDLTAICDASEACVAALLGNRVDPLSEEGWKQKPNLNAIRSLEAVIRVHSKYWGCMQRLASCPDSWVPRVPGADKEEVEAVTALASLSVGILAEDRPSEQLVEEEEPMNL
Outline: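 Commercial HDAC7 was preincubated with serial inhibitor dilutions for 60 min at 30 °C in 25 mM Tris-HCl pH 8.0, 75 mM KCl and 0.001% Pluronic F-127. The AMC-substrate reaction ran 60 min at 30 °C, followed by trypsin development and fluorescence reading at Ex 350/Em 450 nm. IC50 came from a four-parameter logistic fit.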

HDAC8 [1] = biological target: T2, HDAC8 (Homo sapiens, UniProt Q9BY41); test: HDAC enzyme activity assay; assay type: biochemical; settings: for remaining activity at 50 µM: read-out: Residual HDAC8 activity at 50 μM
T2 sequence (Q9BY41 1-377): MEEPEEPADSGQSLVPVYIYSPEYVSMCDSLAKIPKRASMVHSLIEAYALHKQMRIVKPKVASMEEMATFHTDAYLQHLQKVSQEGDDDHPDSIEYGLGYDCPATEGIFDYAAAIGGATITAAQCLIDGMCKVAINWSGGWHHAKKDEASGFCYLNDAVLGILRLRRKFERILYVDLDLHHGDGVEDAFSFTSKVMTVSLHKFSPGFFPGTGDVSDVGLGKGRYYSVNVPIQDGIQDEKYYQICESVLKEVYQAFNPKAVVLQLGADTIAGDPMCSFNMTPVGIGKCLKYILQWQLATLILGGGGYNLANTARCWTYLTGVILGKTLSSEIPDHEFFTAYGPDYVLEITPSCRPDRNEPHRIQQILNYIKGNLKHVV
Outline: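 HDAC4 and HDAC8 were in-house recombinant enzymes. Each was preincubated with inhibitor, either a single 50 μM screen or serial dilutions, for 60 min at 30 °C in Tris-HCl pH 8.0/KCl/Pluronic buffer. Substrate was 20 μM Boc-Lys(trifluoroacetyl)-AMC for 60 min at 30 °C, stopped with 1.7 μM SATFMK, and developed with trypsin. AMC fluorescence was read at 350/450 nm and reported as residual activity or as IC50 from a four-parameter logistic fit.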

HDAC8 [2] = biological target: T2, HDAC8; test: Thermal shift assay; assay type: binding

Row | IC50 (HDAC1) [µM] | IC50 (HDAC2) [µM] | IC50 (HDAC5) [µM] | IC50 (HDAC7) [µM] | IC50 (HDAC8 [1]) [µM] | remaining activity at 50 µM (HDAC8 [1]) [%] | Structure (SMILES) | cell death at 100 μM (CEM leukemia cells; CEM, DNS assay, 100 μM) [% cell death at 100 μM] | cell death at 100 μM (K-562 leukemia cells; K562, DNS assay, 48 h, 100 μM) [% cell death at 100 μM] | CC50 (KCL-22 leukemia cells) [µM] | Thermal shift (ΔT), stabilizing effect on HDAC8 (HDAC8 [2]) | CC50 (CEM leukemia cells; Homo sapiens) [µM] | CC50 (K-562 leukemia cells; Homo sapiens, K562, 48 h) [µM]
1 | > 50 | 45 | 43 | > 50 | 23 ± 1.1 | 17 | Cc1c(NC(=O)CN2C(=O)SC(=Cc3ccccn3)C2=O)c(=O)n(-c2ccccc2)n1C [Compound P10, N-(1,5-dimethyl-3-oxo-2-phenyl-2,3-dihydro-1H-pyrazol-4-yl)-2-(2,4-dioxo-5-(pyridin-2-ylmethylene)thiazolidin-3-yl)acetamide] | 2.39 | 27.06 | 17.4 ± 2.4 | did not confer significant stability to the protein |  | 
2 | > 50 | 41 | > 50 | > 50 | 9.3 ± 1 | 22 | O=C(CN1C(=O)SC(=Cc2ccccn2)C1=O)Nc1nc2ccccc2s1 [Compound P19, N-(benzo[d]thiazol-2-yl)-2-(2,4-dioxo-5-(pyridin-2-ylmethylene)thiazolidin-3-yl)acetamide] |  |  | 43.2 ± 0.23 | about 0.3 °C | 79.9 ± 3.74 | 85.4 ± 3.25
